Assay results: ChEMBL document CHEMBL4715714, “Design, synthesis and biological evaluation of thiosemicarbazones, hydrazinobenzothiazoles and arylhydrazones as anticancer agents with a potential to overcome multidrug resistance” (Eur J Med Chem, 2016)
The source made the active and inactive calls. No cut-off for these calls is given here.

Assays:
MES-SA [1] = assay: Cytotoxicity against human MES-SA cells assessed as inhibition of cell proliferation incubated for 72 hrs by MTT assay; assay type: functional, cell-based
Outline: (§1)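 Cells were seeded (10000/well for A2780, 5000/well for MES-SA/Dx5 and KB-3-1/V1) and left to attach 12 h, then exposed to compound for 72 h. Medium was removed, and MTT (0.83 mg/mL) was added for 1 h at 37 °C. Cells were lysed in DMSO and absorbance read at 540 nm. Signal was corrected for unstained lysate background, normalized to untreated cells, and IC50 taken from a sigmoidal dose-response fit.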

MES-SA/Dx5 [2] = assay: Cytotoxicity against human MES-SA/DX5 cells assessed as inhibition of cell proliferation incubated for 72 hrs by MTT assay; assay type: functional, cell-based; conditions: MES-SA/Dx5, 72 h; outline: as §1
MES-SA [3] = assay: Cytotoxicity against human MES-SA cells transfected with mCherry fluorescent protein assessed as inhibition of cell proliferation incubated for 72 hrs by fluorescent assay; assay type: functional, cell-based
Outline: (§2)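 MES-SA and MES-SA/Dx5 cells were made to stably express mCherry by lentiviral transduction. Cells were seeded at 5000 (96-well) or 2500 (384-well) per well, allowed to attach 24 h, then treated with compound dilutions for 72 h. Viability was read as fluorescence, excitation 585 nm, emission 610 nm.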

MES-SA/Dx5 [4] = assay: Cytotoxicity against human MES-SA/DX5 cells transfected with mCherry fluorescent protein assessed as inhibition of cell proliferation incubated for 72 hrs by fluorescent assay; assay type: functional, cell-based; conditions: Homo sapiens, MES-SA/Dx5, 72 h; outline: as §2
KB 3-1 = assay: Cytotoxicity against human KB-3-1 cells assessed as inhibition of cell proliferation incubated for 72 hrs by MTT assay; assay type: functional, cell-based; conditions: KB 3-1, 72 h; outline: as §1
KB-V1 [5] = assay: Cytotoxicity against human KB-V1 cells assessed as inhibition of cell proliferation incubated for 72 hrs by MTT assay; assay type: functional, cell-based; conditions: KB-V1, 72 h; outline: as §1
A2780 = assay: Cytotoxicity against human A2780 cells assessed as inhibition of cell proliferation incubated for 72 hrs by MTT assay; assay type: functional, cell-based; conditions: for IC50: A2780, 72 h; outline: as §1
[6] = (§3) Cytotoxicity against human A2780adr cells assessed as inhibition of cell proliferation incubated for 72 hrs by MTT assay; assay type: functional, cell-based; conditions: A2780 ADR; outline: as §1
MES-SA/Dx5 [7] = assay: Cytotoxicity against human MES-SA/DX5 cells incubated for 72 hrs in presence of efflux pump inhibitor, Tariquidar by MTT assay; assay type: functional, cell-based
Outline: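 Run as the 72 h MTT viability readout (12 h attachment, MTT 0.83 mg/mL for 1 h, DMSO lysis, A540), with the P-gp inhibitor Tariquidar at 1 µM co-present. IC50 came from sigmoidal fits of 2 to 4 independent experiments.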

MES-SA/Dx5 [8] = assay: Reduction in P-gp expression in human MES-SA/DX5 cells at IC20 concentration incubated for 5 days by calcein-AM staining based flow cytometric analysis; assay type: functional, cell-based; conditions: time 5.0 day
Outline: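 MES-SA/Dx5 cells were grown 5 days with compound at IC20 values calculated from viability assays, then recovered in drug-free medium refreshed every fifth day. At 80% confluency, cells were stained with Calcein AM with or without verapamil, with TO-PRO-3 excluding dead cells, and analysed by flow cytometry for the P-gp-negative fraction.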

[9] = Selectivity ratio of IC50 for human MES-SA cells to IC50 for human MES-SA/DX5 cells incubated for 72 hrs by MTT assay; assay type: functional
Outline: (§4)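 The selectivity ratio is the IC50 in P-gp-negative parental cells divided by the IC50 in the P-gp-positive resistant partner.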

[10] = Selectivity ratio of IC50 for human MES-SA cells transfected with mCherry to IC50 for human MES-SA/DX5 cells transfected with mCherry incubated for 72 hrs by fluorescent assay; assay type: functional
MES-SA/Dx5 [11] = assay: Cytotoxicity against human MES-SA/DX5 cells transfected with mCherry fluorescent protein incubated for 72 hrs in presence of efflux pump inhibitor, Tariquidar by fluorescence assay; assay type: functional, cell-based
Outline: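 The mCherry-expressing cells (lentiviral) were seeded at 5000 or 2500 per well, attached for 24 h, and exposed 72 h to compounds with Tariquidar coadministered. Live-cell signal was fluorescence at 585 nm excitation and 610 nm emission.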

HFF = assay: Cytotoxicity against human HFF cells by MTT assay
[12] = Selectivity ratio of IC50 for human KB-3-1 cells to IC50 for human KB-V1 cells incubated for 72 hrs by MTT assay; assay type: functional; outline: as §4
KB-V1 [13] = assay: Cytotoxicity against human KB-V1 cells assessed as inhibition of cell proliferation incubated for 72 hrs in presence of efflux pump inhibitor, Tariquidar by MTT assay; assay type: functional, cell-based
[14] = Selectivity ratio of IC50 for human A2780 cells to IC50 for human A2780adr cells incubated for 72 hrs by MTT assay; assay type: functional; outline: as §4
A2780 ADR [15] = assay: Cytotoxicity against human A2780adr cells assessed as inhibition of cell proliferation incubated for 72 hrs in presence of efflux pump inhibitor, Tariquidar by MTT assay; assay type: functional, cell-based
A2780 ADR [16] = assay: as §3; assay type: functional, cell-based; outline: as §1
[17] = Homo sapiens, MES-SA, 72 h, read-out: IC50
[18] = Homo sapiens, MES-SA, 72 h, read-out: pIC50 (converted)

| Structure (SMILES) | IC50 (MES-SA [1]; read-out: IC50) | IC50 (MES-SA [1]; read-out: pIC50 (converted)) | IC50 (MES-SA/Dx5 [2]; read-out: IC50) | IC50 (MES-SA/Dx5 [2]; read-out: pIC50 (converted)) | IC50 (MES-SA [3]; [17]) | IC50 (MES-SA/Dx5 [4]; read-out: IC50) | IC50 (KB 3-1; read-out: IC50) | IC50 (KB 3-1; read-out: pIC50 (converted)) | IC50 (KB-V1 [5]; read-out: IC50) | IC50 (KB-V1 [5]; read-out: pIC50 (converted)) | IC50 (A2780; read-out: IC50) | IC50 (A2780; read-out: pIC50 (converted)) | IC50 ([6]; read-out: IC50) | IC50 ([6]; read-out: pIC50 (converted)) | Activity (MES-SA/Dx5 [7]) | Ratio IC50 [9] | Ratio IC50 [10] | Activity (HFF) | IC50 (MES-SA [3]; [18]) | IC50 (MES-SA/Dx5 [4]; read-out: pIC50 (converted)) | further results |
| --- | --- | --- | --- | --- | --- | --- | --- | --- | --- | --- | --- | --- | --- | --- | --- | --- | --- | --- | --- | --- | --- |
| Cc1ccc(NC(=S)N/N=C2\C(=O)Nc3ccccc32)cc1 | 5.33 µM | 5.13 µM | 3.27 µM | 3.31 µM | 11.3 µM | 3.27 µM | 4.44 µM | 4.17 µM | 4 µM | 3.98 µM | 9.7 µM | 9.55 µM | 8.75 µM | 8.91 µM | Active | 1.87 | 3.1 | Toxic | – | – | inhibition (MES-SA/Dx5 [8]): Active; Activity (MES-SA/Dx5 [11]): inactive |
| COc1ccc(NC(=S)N/N=C2\C(=O)Nc3ccc(OC(F)(F)F)cc32)cc1 | 6.14 µM | 5.75 µM | 2.78 µM | 2.57 µM | 8.14 µM | 2.52 µM | 6.56 µM | 6.17 µM | 3.92 µM | 3.89 µM | 3.39 µM | 3.24 µM | 3.77 µM | 3.55 µM | inactive | 2.31 | 3.29 | – | – | – | Activity (MES-SA/Dx5 [11]): inactive |
| C/C(=N\NC(=S)Nc1ccc(C)cc1)c1ccccn1 | 0.016 µM | 0.017 µM | 0.0018 µM | 0.0017 µM | 0.065 µM | 0.029 µM | 0.0404 µM | 0.0372 µM | 0.036 µM | 0.0331 µM | 0.017 µM | 0.0162 µM | 0.021 µM | 0.0204 µM | Active | 6.25 | – | Non-Toxic | 0.0417 µM | 0.0257 µM | Ratio IC50 [12]: 1.15; Activity (KB-V1 [13]): Active |
| C/C(=N\Nc1nc2ccccc2s1)c1ccccc1O | 12.5 µM | 12.3 µM | 5.52 µM | 5.25 µM | 21.6 µM | 11.6 µM | 14.3 µM | 13.8 µM | 12.1 µM | 11.5 µM | 8.74 µM | 8.32 µM | – | 9.77 µM | Active | 1.91 | 1.9 | Toxic | 21.4 µM | 8.91 µM | Activity (MES-SA/Dx5 [11]): Active |
| Cc1ccc(NC(=S)N/N=C/c2ccccn2)cc1 | 0.396 µM | 0.363 µM | 0.076 µM | 0.0724 µM | 0.79 µM | 0.77 µM | 0.74 µM | 0.724 µM | 0.92 µM | 0.891 µM | 0.048 µM | 0.0479 µM | 0.064 µM | 0.0631 µM | Active | 4.55 | – | Non-Toxic | 0.759 µM | 0.562 µM | – |
| COc1cc(N/N=C(\C)c2ccccn2)ncn1 | 0.26 µM | – | 0.095 µM | – | 0.26 µM | 0.22 µM | 0.36 µM | 0.355 µM | 0.49 µM | 0.49 µM | 0.14 µM | 0.132 µM | 0.027 µM | 0.0257 µM | Active | 2.62 | – | Non-Toxic | 0.339 µM | 0.234 µM | Ratio IC50 [14]: 4.33; Activity (A2780 ADR [15]): Active |
| COc1cc(N/N=C2/C(=O)Nc3ccccc32)ncn1 | – | 91.2 µM | – | 129 µM | – | – | – | 55 µM | – | – | – | – | – | – | – | – | – | – | – | – | IC50 (MES-SA [3]; mes-sa): Not Active; pIC50 (A2780): inactive; pIC50 (A2780 ADR [16]): inactive |
| COc1ccc(NC(=S)N/N=C2\C(=O)Nc3ccccc32)cc1 | 6.1 µM | 6.03 µM | 3.59 µM | 3.47 µM | 12.1 µM | 4.15 µM | 7.82 µM | 7.59 µM | 3.78 µM | 3.98 µM | 7.49 µM | 7.41 µM | 4.84 µM | 4.68 µM | inactive | 1.87 | 3.17 | – | – | – | inhibition (MES-SA/Dx5 [8]): Active; Ratio IC50 [12]: 2.04; Ratio IC50 [14]: 1.6; Activity (MES-SA/Dx5 [11]): inactive; Activity (KB-V1 [13]): inactive; Activity (A2780 ADR [15]): inactive |
| C/C(=N\Nc1nc2ccccc2s1)c1ccccn1 | 0.2 µM | 0.219 µM | 0.014 µM | 0.0123 µM | 0.25 µM | 0.1 µM | 0.34 µM | 0.372 µM | 0.28 µM | 0.295 µM | 0.094 µM | 0.0891 µM | 0.031 µM | 0.0302 µM | Active | 17.58 | – | Non-Toxic | 0.24 µM | 0.0832 µM | – |
| COc1ccc(NC(=S)N/N=C(\C)c2ccccn2)cc1 | 0.34 µM | 0.339 µM | 0.0142 µM | 0.0141 µM | 0.25 µM | 0.064 µM | 0.95 µM | 0.692 µM | 1.75 µM | 1.05 µM | 0.046 µM | 0.0457 µM | 0.031 µM | 0.0282 µM | Active | 22.59 | 4.54 | – | 0.229 µM | 0.0575 µM | Activity (MES-SA/Dx5 [11]): Active |
| Oc1ccccc1/C=N/Nc1nc2ccccc2s1 | 24.7 µM | 23.4 µM | 10.5 µM | 9.55 µM | 23.2 µM | 4.55 µM | 18.1 µM | 15.8 µM | 11.7 µM | 11.7 µM | 3.16 µM | 3.09 µM | 6.01 µM | 5.89 µM | Active | 2.04 | 7.18 | – | 26.9 µM | 4.27 µM | Activity (MES-SA/Dx5 [11]): inactive |
| Cc1ccc(NC(=S)N/N=C/c2ccccc2O)cc1 | 3.97 µM | – | 5.36 µM | – | 1.44 µM | 1.87 µM | 3.36 µM | 3.31 µM | 3.69 µM | 3.47 µM | 5.15 µM | 5.01 µM | 6.01 µM | 6.03 µM | – | – | – | Toxic | – | – | – |
| COc1ccc(NC(=S)NNC2=c3ccccc3=NC2=O)cc1 | – | – | – | – | – | – | – | – | – | – | – | – | – | – | – | – | – | Toxic | – | – | – |
| CCc1ccc(/C=N/Nc2cc(OC)ncn2)nc1 | 1.55 µM | – | 1.11 µM | – | 2.33 µM | 2.11 µM | 1.23 µM | 1.23 µM | 1.57 µM | 1.55 µM | 1.3 µM | 1.29 µM | 0.63 µM | 0.617 µM | Active | 1.41 | – | – | – | – | Ratio IC50 [14]: 2.03; Activity (A2780 ADR [15]): Active |
